The results in this text go back to ChEMBL document CHEMBL1153612, “Synthesis and antitumor activity of novel dithiocarbamate substituted chromones” (Eur J Med Chem, 2009).

Assay [1] has as its system SW480. The assay is described as follows: Cell cycle arrest in human SW480 cells assessed as accumulation at S phase at 0.7 uM after 48 hrs by flow cytometry. The class given is functional. In a few lines:
(§1)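 Cells grown to about 70% confluence in 6-well plates, then treated with compound at three concentrations for 48 h. Cell-cycle phase distribution measured by flow cytometry (FACS).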
(In flow cytometry, cells or beads pass a laser one at a time.)

Assay [2] is described as follows: Antiproliferative activity against human MDA-MB-435S cells after 72 hrs by MTT assay. The class given is functional, cell-based. In a few lines:
(§2)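 Cells seeded at 8000 per well in 96-well plates, exposed to compound for 72 h. MTT added at 0.5 mg/mL final and incubated 4 h. Formazan dissolved in DMSO, absorbance read at 570 nm. IC50 is the concentration giving 50% reduction in cell growth, reported as the mean of three repeated experiments.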
In general terms: Tetrazolium assays rely on reduction of a dye to a coloured formazan, in cell work by metabolically active cells.

In assay [3] the test system is HEp-2. The assay is described as follows: Antiproliferative activity against human Hep2 cells after 72 hrs by MTT assay. Type of assay: functional, cell-based. The settings on record: HEp-2, 72 h. The essentials: as §2
The subject of assay [4] is SW480. The assay is described as follows: Cell cycle arrest in human SW480 cells assessed as accumulation at G2/M phase at 1 uM after 48 hrs by flow cytometry. The class given is functional. In a few lines: as §1
Assay [5] concerns MCF7. The assay is described as follows: Antiproliferative activity against human MCF7 cells after 72 hrs by MTT assay. Type of assay: functional, cell-based. The settings on record: MCF7, 72 h. In a few lines:
as §2

In assay [6] the test system is SW480. The assay is described as follows: Cell cycle arrest in human SW480 cells assessed as accumulation at G0/G1 phase at 0.7 uM after 48 hrs by flow cytometry. Type of assay: functional. In a few lines: as §1
For assay [7], the system named is SW480. The assay is described as follows: Cell cycle arrest in human SW480 cells assessed as accumulation at G2/M phase at 0.5 uM after 48 hrs by flow cytometry. The class given is functional. In a few lines: as §1
Assay [8] relates to SW480. The assay is described as follows: Cell cycle arrest in human SW480 cells assessed as accumulation at G2/M phase at 0.7 uM after 48 hrs by flow cytometry. The class given is functional. The essentials: as §1
Assay [9] in a line: Antiproliferative activity against human LM7 cells after 72 hrs by MTT assay. Type of assay: functional, cell-based. The settings on record: LM7, 72 h. In a few lines: as §2
Assay [10] has as its system SW480. As to the kind of experiment: Antiproliferative activity against human SW480 cells after 72 hrs by MTT assay. Type of assay: functional, cell-based. The settings on record: SW480, 72 h. The essentials:
as §2

Assay [11] deals with SW480. The assay is described as follows: Cell cycle arrest in human SW480 cells assessed as accumulation at S phase at 1 uM after 48 hrs by flow cytometry. Type of assay: functional. In a few lines:
as §1

Assay [12] relates to HeLa. As to the kind of experiment: Antiproliferative activity against human HeLa cells after 72 hrs by MTT assay. Type of assay: functional, cell-based. The essentials: as §2
Assay [13] deals with SW480. The assay is described as follows: Cell cycle arrest in human SW480 cells assessed as accumulation at G0/G1 phase at 0.5 uM after 48 hrs by flow cytometry. The class given is functional. The essentials:
as §1

For assay [14], the system named is SW480. The assay is described as follows: Cell cycle arrest in human SW480 cells assessed as accumulation at S phase at 0.5 uM after 48 hrs by flow cytometry. Type of assay: functional. In a few lines: as §1
The subject of assay [15] is SW480. As to the kind of experiment: Cell cycle arrest in human SW480 cells assessed as accumulation at G0/G1 phase at 1 uM after 48 hrs by flow cytometry. The class given is functional. The essentials:
as §1

Assay [16] is described as follows: Cell cycle arrest in human MDA-MB-435S cells assessed as accumulation at G2/M phase at 0.12 uM after 48 hrs by flow cytometry. Type of assay: functional, cell-based. The essentials:
as §1

The nature of assay [17]: Cell cycle arrest in human MDA-MB-435S cells assessed as accumulation at G0/G1 phase at 0.12 uM after 48 hrs by flow cytometry. Type of assay: functional, cell-based. The essentials: as §1
Assay [18] can be described thus: Cell cycle arrest in human MDA-MB-435S cells assessed as accumulation at G0/G1 phase at 0.13 uM after 48 hrs by flow cytometry. Type of assay: functional, cell-based. In a few lines: as §1
A short description of assay [19]: Cell cycle arrest in human MDA-MB-435S cells assessed as accumulation at S phase at 0.14 uM after 48 hrs by flow cytometry. The class given is functional, cell-based. The essentials: as §1
Assay [20] in a line: Cell cycle arrest in human MDA-MB-435S cells assessed as accumulation at G2/M phase at 0.13 uM after 48 hrs by flow cytometry. Type of assay: functional, cell-based. The essentials: as §1
Assay [21] can be described thus: Cell cycle arrest in human MDA-MB-435S cells assessed as accumulation at S phase at 0.13 uM after 48 hrs by flow cytometry. Type of assay: functional, cell-based. In a few lines:
as §1

The nature of assay [22]: Cell cycle arrest in human MDA-MB-435S cells assessed as accumulation at G0/G1 phase at 0.14 uM after 48 hrs by flow cytometry. The class given is functional, cell-based. The essentials:
as §1

Assay [23] is described as follows: Cell cycle arrest in human MDA-MB-435S cells assessed as accumulation at G2/M phase at 0.14 uM after 48 hrs by flow cytometry. The class given is functional, cell-based. In a few lines: as §1
Assay [24] in a line: Cell cycle arrest in human MDA-MB-435S cells assessed as accumulation at S phase at 0.12 uM after 48 hrs by flow cytometry. Type of assay: functional, cell-based. The essentials: as §1

With `O=c1c(Cl)c(CSC(=S)N2CCCCC2)oc2ccccc12`, the Activity in assay [1] is on record as 35.2%; in assay [4], 39.27%; in assay [6], 36.84%; in [7], 27.77%; in assay [8], 27.96%; in [11], 34.22%. Moreover, the Activity in assay [13] was 39.39%; in assay [14], 37.84%; in assay [15], 26.51%. In addition, the IC50 in assay [2] was 0.77 µM; in assay [3], 0.94 µM; in [5], 1 µM; in [9], 3.3 µM; in assay [10] it was 0.69 µM; in assay [12] it was 9.8 µM.

For the molecule `O=c1c(CSC(=S)N2CCCCC2)coc2ccc(Cl)cc12`, the Activity in assay [16] stood at 13.9%; in assay [17], 60.8%; in assay [18], 58.7%; in assay [19], 33.6%; in assay [20], 20.6%; in assay [21], 20.7%. The Activity came to 41.6% in assay [22], 24.9% in assay [23] and 25.3% in assay [24]. In addition, the half-maximal inhibitory concentration (IC50) in assay [2] came to 0.24 µM; in assay [3], 0.28 µM; in assay [5] it was 0.38 µM; in assay [9] it was 0.85 µM; in assay [10], 0.79 µM; in [12], 0.44 µM.

The term IC50 denotes the concentration at which inhibition is half-maximal. Higher therefore signals weaker potency in that assay.
